In ChEMBL document CHEMBL2157877, “Synthesis and pharmacological evaluation of N-substituted 2-(2-oxo-2H-chromen-4-yloxy)propanamide as cyclooxygenase inhibitors” (Bioorg Med Chem Lett, 2012) one finds IC50 data, which are given here for ten compounds.

This assay deals with T1, Prostaglandin G/H synthase 1 (Ovis aries, UniProt P05979).
T1 sequence (P05979 whole entry): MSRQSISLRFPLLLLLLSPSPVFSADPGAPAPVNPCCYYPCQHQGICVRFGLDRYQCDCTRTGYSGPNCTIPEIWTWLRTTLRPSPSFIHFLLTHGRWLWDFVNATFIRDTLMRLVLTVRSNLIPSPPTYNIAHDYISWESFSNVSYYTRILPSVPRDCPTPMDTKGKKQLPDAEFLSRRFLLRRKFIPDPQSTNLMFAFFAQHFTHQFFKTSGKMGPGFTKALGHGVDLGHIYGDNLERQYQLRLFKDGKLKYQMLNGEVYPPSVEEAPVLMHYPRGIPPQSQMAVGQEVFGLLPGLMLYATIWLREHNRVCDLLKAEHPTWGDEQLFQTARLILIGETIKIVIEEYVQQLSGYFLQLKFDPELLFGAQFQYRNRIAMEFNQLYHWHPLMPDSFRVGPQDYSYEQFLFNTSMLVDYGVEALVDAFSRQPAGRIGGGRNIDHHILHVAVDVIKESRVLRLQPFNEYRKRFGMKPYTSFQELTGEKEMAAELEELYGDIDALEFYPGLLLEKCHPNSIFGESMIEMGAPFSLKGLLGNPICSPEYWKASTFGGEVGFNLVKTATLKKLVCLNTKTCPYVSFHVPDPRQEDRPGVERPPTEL
Description: Inhibition of ovine COX1 using arachidonic acid as substrate incubated for 1 min prior to substrate addition measured for 25 secs by TMPD-based chromogenic assay. The method, boiled down:
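COX-1 purified from ram seminal vesicles by chromatography. Reaction in Tris HCl buffer (100 mM, pH 8.0) with hematin, EDTA (3 mM) and enzyme, preincubated with test compound at 25 °C for 1 min. Started with arachidonic acid plus TMPD. Nonenzymatic oxidation subtracted before calculating percent inhibition.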
As usually defined, the IC50 is the concentration at which inhibition is half-maximal. A lower IC50 goes with inhibition by little substance. Take `Cc1c(Cl)cccc1NC(=O)C(C)Oc1cc(=O)oc2ccccc12` (racemic): 4.61 µM corresponded to half-maximal inhibition (IC50). In the case of `CC(Oc1cc(=O)oc2ccccc12)C(=O)Nc1ccc(N2CCOCC2=O)cc1` (racemic) it was 4.6 µM.

On to `CC(Oc1cc(=O)oc2ccccc12)C(=O)Nc1ccc(C(F)(F)F)cc1C#N` (racemic), for which the IC50 was determined as 9.6 µM. Against the preceding compound, the IC50 is about 2.1-fold higher. The figure for `CC(Oc1cc(=O)oc2ccccc12)C(=O)N1CCCC1` (racemic) is 13.7 µM; for `CC(Oc1cc(=O)oc2ccccc12)C(=O)Nc1ccc(F)cc1F` (racemic) it is 1.64 µM; for `CC(Oc1cc(=O)oc2ccccc12)C(=O)N1CCOCC1` (racemic) it is 5.03 µM. In the case of `COc1ccc(NC(=O)C(C)Oc2cc(=O)oc3ccccc23)cc1` (racemic) it was 2.26 µM; in that of `CC(Oc1cc(=O)oc2ccccc12)C(=O)Nc1cccc2c(=O)[nH]ccc12` (racemic), 2.98 µM. With `CC(Oc1cc(=O)oc2ccccc12)C(=O)NC12CC3CC(C)(CC(C)(C3)C1)C2` (mixture of isomers), the IC50 was 3.33 µM.

The compound `CC(Oc1cc(=O)oc2ccccc12)C(=O)Nc1ccncc1` (racemic) displayed an IC50 of 9.64 µM.
